From ChEMBL document CHEMBL3120099, “Novel S1P(1) receptor agonists--part 2: from bicyclo[3.1.0]hexane-fused thiophenes to isobutyl substituted thiophenes” (J Med Chem, 2014)

Experiments:
[1] = target: Sphingosine 1-phosphate receptor 3 (Homo sapiens, UniProt Q99500); test: Agonist activity at human recombinant S1P3 receptor expressed in CHO cells assessed as membrane-bound 35S-GTPgammaS incubated 30 mins prior to substrate addition measured after 1 hr by topcount scintillation counting analysis; type: functional, cell-based
Chain of Sphingosine 1-phosphate receptor 3 (Q99500 whole entry): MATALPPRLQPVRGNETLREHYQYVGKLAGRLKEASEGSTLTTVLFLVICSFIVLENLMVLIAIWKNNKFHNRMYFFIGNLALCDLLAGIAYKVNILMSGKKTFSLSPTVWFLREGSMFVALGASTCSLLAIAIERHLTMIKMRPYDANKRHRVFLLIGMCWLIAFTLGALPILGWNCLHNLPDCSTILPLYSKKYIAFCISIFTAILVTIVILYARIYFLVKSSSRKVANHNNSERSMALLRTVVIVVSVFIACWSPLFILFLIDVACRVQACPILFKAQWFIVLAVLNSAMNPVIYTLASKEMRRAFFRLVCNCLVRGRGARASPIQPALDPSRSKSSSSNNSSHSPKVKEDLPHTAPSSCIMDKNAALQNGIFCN

[2] = target: Sphingosine 1-phosphate receptor 1 (Homo sapiens, UniProt P21453); test: Agonist activity at human recombinant S1P1 receptor expressed in CHO cells assessed as membrane-bound 35S-GTPgammaS incubated 30 mins prior to substrate addition measured after 1 hr by topcount scintillation counting analysis; type: functional, cell-based
Chain of Sphingosine 1-phosphate receptor 1 (P21453 whole entry): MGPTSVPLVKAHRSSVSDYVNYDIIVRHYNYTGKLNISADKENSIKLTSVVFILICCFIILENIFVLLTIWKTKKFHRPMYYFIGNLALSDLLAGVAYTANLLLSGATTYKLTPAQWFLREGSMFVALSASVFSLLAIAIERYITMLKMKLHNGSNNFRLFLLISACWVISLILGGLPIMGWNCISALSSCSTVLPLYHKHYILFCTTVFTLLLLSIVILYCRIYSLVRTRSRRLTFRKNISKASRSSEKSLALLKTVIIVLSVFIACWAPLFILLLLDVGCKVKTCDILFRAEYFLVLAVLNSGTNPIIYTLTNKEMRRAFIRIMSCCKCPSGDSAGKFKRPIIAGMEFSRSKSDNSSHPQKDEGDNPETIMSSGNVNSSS

[3] = species: Homo sapiens; test: Selectivity ratio of EC50 for human recombinant S1P3 receptor to EC50 for human recombinant S1P1 receptor
Procedure, shortened: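 GDP was 1 μM for S1P1 and 3 μM for S1P3. Compounds (up to 10 μM) were preincubated 30 min at rt, then incubated 1 h at rt. Bound label was counted after filtration. 10 μM S1P defined maximum. EC50s are geometric means of ≥3 independent duplicate runs.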

[4] = system: Rattus norvegicus; test: Lymphopenic activity in Wistar rat assessed as reduction in blood lymphocyte count at 10 mg/kg, po after 24 hrs; type: functional
Procedure, shortened: (§1)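 Normotensive male Wistar rats given 1–10 mg/kg by gavage in 5% DMSO/7.5% succinylated gelatin. Blood taken before and 3, 6 and 24 h after dosing, with later times for some compounds. Lymphocytes counted by hematology analyzer. % LC change calculated per animal relative to the predose value (=100%). Mean ± SEM.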

[5] = system: Rattus norvegicus; test: Lymphopenic activity in Wistar rat assessed as reduction in blood lymphocyte count at 10 mg/kg, po after 6 hrs; type: functional; parameters: scale not given: the % may be the effect or the level left; procedure, shortened: as §1
[6] = system: Rattus norvegicus; test: Lymphopenic activity in Wistar rat assessed as reduction in blood lymphocyte count at 10 mg/kg, po after 3 hrs; type: functional; parameters: scale not given: the % may be the effect or the level left; procedure, shortened: as §1
[7] = Plasma concentration in Wistar rat at 10 mg/kg, po after 24 hrs; type: ADME, organism-based; parameters: dose 10 mg/kg, route oral
[8] = Plasma concentration in Wistar rat at 10 mg/kg, po after 6 hrs; type: ADME, organism-based; parameters: dose 10 mg/kg, route oral
[9] = Plasma concentration in Wistar rat at 10 mg/kg, po after 3 hrs; type: ADME, organism-based; parameters: dose 10 mg/kg, route oral

| SMILES | EC50 [1] [nM] | EC50 [2] [nM] | further results |
| --- | --- | --- | --- |
| Cc1cc(CCC(=O)c2sc(C)c3c2CCC(C)(C)C3)cc(C)c1OCC(O)CNCCO (racemic) | > 10000 | 14 |  |
| CCc1sc(C(=O)CCc2cc(C)c(OC[C@@H](O)CO)c(C)c2)c2c1CC1(CC2)CC1 | 819 | 1.1 |  |
| CCc1cc(-c2noc(-c3scc4c3CCC(C)(C)C4)n2)cc(C)c1OCC(O)CNC(=O)CO (racemic) | 314 | 1.7 | Ratio EC50 [3]: 100 |
| CCc1cc(-c2noc(-c3sc(OC)c4c3CCC(C)(C)C4)n2)cc(C)c1OC[C@@H](O)CNC(=O)CO | 83 | 1.8 |  |
| Cc1cc(CCC(=O)c2sc(C)c3c2CCC(C)(C)C3)cc(C)c1OCCN | 8560 | 6.1 |  |
| CCc1cc(-c2noc(-c3sc(CC)c4c3CCC3(CC3)C4)n2)cc(C)c1OC[C@@H](O)CNC(=O)CO | 24 | 1.1 |  |
| Cc1cc(CCC(=O)c2sc(C)c3c2CCC(C)(C)C3)cc(C)c1OC[C@@H](O)CO | 1400 | 2.6 | Ratio EC50 [3]: 100 |
| CCCc1ccc(-c2nc(-c3cc(C)c(OCC(O)CNC(=O)CO)c(C)c3)no2)s1 (racemic) | 1150 | 0.9 | % change in blood lymphocyte count from predose [4]: 31%; Activity [5]: -59%; Activity [6]: -65% |
| CCc1cc(CCC(=O)c2sc(C)c3c2CCC(C)(C)C3)cc(C)c1OCC(O)CNC(=O)CO (racemic) | 4420 | 1.2 |  |
| CCc1sc(C(=O)CCc2cc(C)c(OC[C@@H](O)CO)c(C)c2)c2c1CC(C)(C)CC2 | 126 | 0.4 |  |
| CCc1cc(CCC(=O)c2scc3c2CCC(C)(C)C3)cc(C)c1OC[C@@H](O)CNC(=O)CO | 5270 | 4.8 | Ratio EC50 [3]: 100 |
| CCc1sc(C(=O)CCc2cc(C)c(OCC(O)CO)c(C)c2)c2c1C[C@@](C)(O)CC2 (mixture of isomers) | > 10000 | 79 |  |
| CCc1cc(CCC(=O)c2sc(C(F)(F)F)c3c2CCC(C)(C)C3)cc(C)c1OCC(O)CNC(=O)CO (racemic) | 242 | 1.3 |  |
| Cc1cc(CCC(=O)c2sc(C)c(CC(C)C)c2C)cc(C)c1OCC(O)CNC(=O)CO (racemic) | 5270 | 2.7 |  |
| CCc1sc(C(=O)CCc2cc(C)c(OC[C@@H](O)CO)c(C)c2)c2c1CCCC2 | 3830 | 20 |  |
| Cc1cc(CCC(=O)c2sc(C)c3c2CCC(C)(C)C3)cc(C)c1OCCCNCCO | > 10000 | 48 |  |
| Cc1cc(CCC(=O)c2sc(C)c3c2CCC(C)(C)C3)cc(C)c1OCC(O)CNCCC(=O)O (racemic) | 569 | 1.2 |  |
| Cc1cc(CCC(=O)c2sc(C)c3c2CCC(C)(C)C3)cc(C)c1OCC(O)CNC(=O)CO (racemic) | 392 | 0.5 |  |
| CCc1sc(C(=O)CCc2cc(C)c(OC[C@@H](O)CO)c(C)c2)c2c1CC1(CCCC1)CC2 | 62 | 0.4 |  |
| CCc1ccc(-c2nc(-c3cc(C)c(OCC(O)CNC(=O)CO)c(C)c3)no2)s1 (racemic) | 1860 | 4.3 | concentration at 24 h [7]: < 2 ng/mL; concentration at 6 h [8]: 190 ng/mL; concentration at 3 h [9]: 490 ng/mL |
| CCc1cc(-c2noc(-c3sc(CC)c4c3CCC(CC)(CC)C4)n2)cc(C)c1OC[C@@H](O)CNC(=O)CO | 1.2 | 6 |  |
| CCc1sc(C(=O)CCc2cc(C)c(OCC(O)CO)c(C)c2)c2c1C[C@@H](O)CC2 (mixture of isomers) | > 10000 | 860 |  |
| Cc1cc(CCC(=O)c2sc(C)c3c2CCC(C)(C)C3)cc(C)c1OCCNCCO | > 10000 | 11 |  |

| SMILES | EC50 [1] [nM] | EC50 [2] [nM] | further results |
| --- | --- | --- | --- |
| Cc1cc(CCC(=O)c2sc(C)c3c2CCC(C)(C)C3)cc(C)c1CCC(=O)O | > 10000 | 21 |  |
| Cc1cc(CCC(=O)c2sc(C)c3c2CCC(C)(C)C3)cc(C)c1OCCO | 4450 | 19 |  |
| Cc1cc(CCC(=O)c2sc(C)c3c2CCC(C)(C)C3)cc(C)c1OCC(O)CN (racemic) | > 10000 | 7 |  |
| CCc1ccc(-c2nc(-c3cc(C)c(OC[C@@H](O)CNC(=O)CO)c(C)c3)no2)s1 |  |  | % change in blood lymphocyte count from predose [4]: 12%; Activity [5]: -77%; Activity [6]: -73% |
| Cc1cc(-c2noc(-c3sc(C)c(CC(C)C)c3C)n2)cc(C)c1OCC(O)CNC(=O)CO (racemic) | 74 | 0.5 | % change in blood lymphocyte count from predose [4]: -93%; Activity [5]: -86%; Activity [6]: -78% |
| CCc1sc(C(=O)CCc2cc(C)c(OCC(O)CO)c(C)c2)c2c1C[C@@H](N(C)C)CC2 (mixture of isomers) | > 10000 | 1600 |  |
| CCCCc1ccc(-c2nc(-c3cc(C)c(OCC(O)CNC(=O)CO)c(C)c3)no2)s1 (racemic) | 1250 | 4.7 | % change in blood lymphocyte count from predose [4]: 18%; Activity [5]: -52%; Activity [6]: -66% |
| CCc1cc(-c2noc(-c3sc(CC)c4c3CCCC4)n2)cc(C)c1OC[C@@H](O)CNC(=O)CO | 172 | 0.9 |  |
| Cc1cc(CCC(=O)c2sc(C)c3c2CCC(C)(C)C3)cc(C)c1OCC(O)CN1CC(C(=O)O)C1 (racemic) | 1760 | 4.3 |  |
| CCc1cc(CCC(=O)c2sc(OC)c3c2CCC(C)(C)C3)cc(C)c1OCC(O)CNC(=O)CO (racemic) | 3910 | 1.3 |  |
| CCc1c(-c2nc(-c3cc(C)c(OCC(O)CNC(=O)CO)c(C)c3)no2)sc(C)c1CC(C)C (racemic) | 172 | 6.6 | % change in blood lymphocyte count from predose [4]: -25%; Activity [5]: -40%; Activity [6]: -30% |
| CCc1sc(C(=O)CCc2cc(C)c(OC[C@@H](O)CO)c(C)c2)c2c1CC(CC)(CC)CC2 | 25 | 0.4 |  |
| Cc1cc(CCC(=O)c2ccc(CC(C)C)s2)cc(C)c1OCC(O)CNC(=O)CO (racemic) | 590 | 7.7 |  |
| CCc1cc(-c2noc(-c3sc(C)c4c3CCC(C)(C)C4)n2)cc(C)c1OCC(O)CNC(=O)CO (racemic) | 122 | 1.5 |  |
| CCc1cc(-c2noc(-c3sc(CC)c4c3CCC3(CCCC3)C4)n2)cc(C)c1OC[C@@H](O)CNC(=O)CO | 11 | 4.7 |  |
| Cc1cc(CCC(=O)c2sc(C)c3c2CCC(C)(C)C3)cc(C)c1O | > 10000 | 21 |  |
| CCCc1sc(-c2nc(-c3cc(C)c(OC[C@@H](O)CNC(=O)CO)c(CC)c3)no2)c2c1CC(C)(C)CC2 | 11 | 20 |  |
| Cc1cc(-c2noc(-c3cc(CC(C)C)c(C)s3)n2)cc(C)c1OCC(O)CNC(=O)CO (racemic) | 236 | 1.5 | % change in blood lymphocyte count from predose [4]: -91%; Activity [5]: -78%; Activity [6]: -77% |
| CCCc1sc(C(=O)CCc2cc(C)c(OC[C@@H](O)CNC(=O)CO)c(CC)c2)c2c1CC(C)(C)CC2 | 25 | 1.3 |  |
| CCc1sc(C(=O)CCc2cc(C)c(OCC(O)CO)c(C)c2)c2c1CC(C)CC2 (mixture of isomers) | 599 | 1.6 |  |
| Cc1cc(CCC(=O)c2sc(C)c3c2CCC(C)(C)C3)cc(C)c1OC[C@H](O)CO | 1100 | 3.4 | Ratio EC50 [3]: 100 |
| Cc1cc(CCC(=O)c2sc(C)c3c2CCC(C)(C)C3)cc(C)c1OCCCO | 4450 | 71 |  |
